Experimental data taken from PMC4172508 (Bioorganic & medicinal chemistry, 2014).

Experiments:
[1] = tested on: Balb/c mice; assay: Acute toxicity study; type: in vivo
[2] = Stability of stock solution; type: physicochemical; conditions: Solutol HS15 and ethyl alcohol
Outline: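 Stock solution: 70 mg prodrug or 60 mg parent drug per ml of 75% (w/v) Solutol HS15 in ethanol (about 20% v/v ethanol). It was stored in capped brown glass tubes at room temperature or 4°C. At intervals, samples were diluted 100-fold in acetonitrile/water (4/1) for C18 HPLC with UV detection at 280 nm.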

[3] = tested on: H1299 cells; assay: Cell viability, sulforhodamine B assay; type: cell-based; conditions: H1299, 3 days after treatment
Outline: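 Sulforhodamine B assay on the lung cancer line. Cells were exposed to a range of test compound concentrations, and viability was read 3 days after treatment. DMSO-treated control cells were set to 100. Values are mean ± SD of quadruplicate wells.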

[4] = Stability of powder during storage; type: physicochemical; conditions: for time powder stable without detectable changes: non-evacuated container; for stability of powder (remaining): 37°C
Outline: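 Powdered test compounds were stored at 4°C, room temperature (21°C) or 37°C. Aliquots were taken at time points and kept at −20°C. Each was dissolved in DMSO, diluted with 9 volumes of acetonitrile and analysed by C18 HPLC (acetonitrile/water gradient with 0.2% formic acid, UV 280 nm).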

[5] = tested on: Calu3 cells; assay: Cell viability, sulforhodamine B assay; type: cell-based, human; conditions: Calu3, 3 days after treatment
Outline: (§1)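 Human lung cancer cells were treated with a range of test-compound concentrations. Viability was read by sulforhodamine B assay 3 days after treatment. DMSO-treated control cells were set as 100. Values are mean ± SD of quadruplicate wells.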

[6] = Release of NSC-743380 from esterified derivatives in PBS; type: physicochemical; conditions: PBS pH 7.4, 0.5 mg/ml, 37°C
Outline: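 Test compound was made to 0.5 mg/ml in PBS pH 7.4 containing 12% DMSO and 18% acetonitrile (diluted from a DMSO/acetonitrile stock). It was held in a 37°C water bath for up to 24 h. Aliquots were taken at 0–24 h, frozen at −20°C, diluted 50-fold in acetonitrile and run on C18 HPLC (acetonitrile/water gradient, 0.2% formic acid, UV 280 nm). Data come from one of two experiments.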

[7] = tested on: H157 cells; assay: Cell viability, sulforhodamine B assay; type: cell-based; conditions: H157, 3 days after treatment
Outline: as §1

[8] = tested on: H460 cells; assay: Cell viability, sulforhodamine B assay; type: cell-based; conditions: H460, 3 days after treatment
Outline: as §1

[9] = tested on: liver functions; assay: Serum liver enzyme levels; type: in vivo; conditions: for serum liver enzyme activities: 25 mg/kd/day, each day for 8 days, blood 3 days after last treatment
[10] = Stability of injectable solution; type: physicochemical
[11] = tested on: liver; assay: Histopathological analysis on livers; type: in vivo; conditions: 150 mg/kg once, livers harvested 48 h after treatment
Outline: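 Mice received a single 150 mg/kg dose of test compound. Livers were harvested at 48 h, sectioned and examined histologically, with two mice per group.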

[12] = Tissue distribution in nude mice bearing Calu3 xenograft tumors; type: in vivo; conditions: 24 h
Outline: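 Nude mice (7–8 weeks) bearing subcutaneous Calu3 xenografts, one per group, received 60 mg/kg by tail vein in Solutol HS15/ethanol/0.9% NaCl. Mice were euthanised at 24 h. Liver, lungs, kidneys, spleen, small intestine and tumour were homogenised in methanol (50 mg/ml) on ice and mixed 1:1 with acetonitrile containing 0.2% formic acid and internal standard. Samples were centrifuged at 4°C and analysed by HPLC/MS.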

[13] = tested on: KRAS-mutant lung cancer cell line H157 xenografts; conditions: cited from earlier work
[14] = tested on: Calu3 cells; conditions: previous study ref 5; cited from earlier work
[15] = tested on: human renal cancer cell line A498 xenograft; conditions: compared with oncrasin-60 (NSC-741909); cited from earlier work
[16] = tested on: H1299 cells; conditions: previous study ref 5; cited from earlier work
[17] = especially in low-pH conditions; cited from earlier work
[18] = compared with oncrasin-60 (NSC-741909); cited from earlier work
[19] = tested on: H460 cells; conditions: previous study ref 5; cited from earlier work
[20] = tested on: H157 cells; conditions: previous study ref 5; cited from earlier work
[21] = 150 mg/kg i.p. daily for 3 days, 3 mice/group
[22] = 300 mg/kg i.p. on day 1 and day 2, 3 Balb/c mice/group
[23] = 150 mg/kg daily for 3 days, blood on day 6, surviving mice
[24] = animals treated with oncrasin-266, 60 mg/kg i.v.

O=C(CC1CCCCC1)OCc1cn(Cc2cccc(Cl)c2)c2ccccc12 [oncrasin-266, [1-(3-chlorobenzyl)-1H-indol-3-yl]methyl 2-cyclohexylacetate]
survival / death of mice [1, 21]: none of the oncrasin-266-treated mice died | survival / death of mice [1, 22]: one died on day 4 and the remaining two survived for at least 2 weeks | tolerability in vivo ([1]; 150-300 mg/kg i.p., mice): better tolerated than NSC-743380 | time stable in stock solution ([2]; 4°C): at least 4 weeks | time stable in stock solution ([2]; room temperature): at least 2 weeks | anticancer activity (cell viability) [3]: resistant | time powder stable without detectable changes ([4]; 4°C): at least 90 days | stability of powder (remaining) ([4]; by day 90): < 5% | time powder stable without detectable changes ([4]; room temperature): at least 90 days | anticancer activity (cell viability) [5]: equivalent anticancer activity as NSC743380 | time to complete the release of NSC-743380 [6]: about 6 hours | anticancer activity (cell viability) [7]: equivalent anticancer activity as NSC743380 | anticancer activity (cell viability) [8]: equivalent anticancer activity as NSC743380 | serum liver enzyme activities [9]: mostly in normal ranges | blood alanine transaminase (ALT) [9, 23]: about 115 Units/L | blood alkaline phosphatase (ALP) [9, 23]: ~50 Units/L | release of NSC-743380 from oncrasin-266 ([10]; injectable solution, 7 hours, 37°C): higher than 10% | oncrasin-266 hydrolyzed to release NSC-743380 ([10]; injectable solution, within 7 hours, room temperature): about 10% | histopathological changes in liver [11]: no obvious changes | oncrasin-266 detected in the liver [12, 24]: high concentration

OCc1cn(Cc2cccc(Cl)c2)c2ccccc12 [NSC-743380]
in vivo tumor suppression [13]: significant in vivo tumor suppression | survival / death of mice [1, 21]: Two mice in the NSC-743380-treated group died on day 5 | survival / death of mice [1, 22]: All three mice injected with NSC-743380 died on day 3 | time stable in stock solution ([2]; room temperature): at least 1 weeks | anticancer activity (cell viability) [3]: resistant | sensitivity of cells to NSC743380 therapy [14]: highly sensitive | stability of powder (remaining) ([4]; over 14 days): < 5% | anticancer activity in xenograft tumor model [15]: more effective anticancer activity | sensitivity of cells to NSC743380 therapy [16]: resistant | behaviour in solutions with water [17]: tends to form dimers in solutions with water and loses activity | maximum tolerated dose / tolerability [18]: much better tolerated | sensitivity of cells to NSC743380 therapy [19]: highly sensitive | serum liver enzyme activities [9]: mostly in normal ranges | blood alanine transaminase (ALT) [9, 23]: about 1936 Units/L | sensitivity of cells to NSC743380 therapy [20]: highly sensitive | loss in injectable solution ([10]; 37°C, 7 h): more than 20% | change in injectable solution ([10]; room temperature, 7 h): little change | histopathological changes in liver [11]: liver cell damage (necrosis) was obvious | tissues in which NSC-743380 was detectable [12, 24]: liver, lungs, kidneys, and subcutaneous tumor tissue | tissues in which NSC-743380 was detected ([12]; mice treated with NSC-743380, 60 mg/kg i.v.): lungs, intestine, and subcutaneous tumor tissue
